Experimental data from paper PMC3986664 (Molecular Metabolism, 2014).
Where a SMILES comes first, the peptide text is derived from it. [ ]: non-standard residue; d: D form. Aib = CC(C)(N)C(=O)O

How the values were obtained:
[1] = Long-term stability study, alkaline RP-HPLC; assay type: physicochemical
[2] = Measure of maximum solubility; assay type: physicochemical; details: pH 7.4, 10 mM Tris, 4 °C, 48 h, saturated solution, UV 280 nm, single point
How it was run: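 Saturated peptide solutions made in 10 mM Tris base, pH adjusted to 7.4, held 48 h at 4 °C and at ambient temperature, then pH re-measured. Serially diluted until no visible precipitate and UV absorbance became linear.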

Difference in stability at six months between Asp28 and IUB75 (Δ1) ([1]; Figure 8, trend-line of degradation slopes) [%] | Stability relative to Asp28 ([1]; same pH and ambient temperature, six month study) | Total degradation ([1]; six months, ambient temperature, 1 mg/ml, 20 mM Tris, 0.1% SDS, pH 8.6) | Apparent solubility relative to Asp28 [2] | Structure (SMILES)
40 | approximately twice as stable | more than 20% |  | CSCC[C@H](NC(=O)[C@H](CC(C)C)NC(=O)[C@H](Cc1c[nH]c2ccccc12)NC(=O)[C@H](CCC(N)=O)NC(=O)[C@@H](NC(=O)[C@H](Cc1ccccc1)NC(=O)[C@H](CC(=O)O)NC(=O)[C@H](CCC(N)=O)NC(=O)[C@H](C)NC(=O)[C@H](CCCNC(=N)N)NC(=O)[C@H](CCCNC(=N)N)NC(=O)C(C)(C)NC(=O)[C@H](CC(=O)O)NC(=O)[C@H](CC(C)C)NC(=O)[C@H](Cc1ccc(O)cc1)NC(=O)[C@H](CCCCN)NC(=O)[C@H](CO)NC(=O)[C@H](Cc1ccc(O)cc1)NC(=O)[C@H](CC(=O)O)NC(=O)[C@H](CO)NC(=O)[C@@H](NC(=O)[C@H](Cc1ccccc1)NC(=O)[C@@H](NC(=O)CNC(=O)[C@H](CCC(N)=O)NC(=O)[C@H](CO)NC(=O)[C@@H](N)Cc1c[nH]cn1)[C@@H](C)O)[C@@H](C)O)C(C)C)C(=O)N[C@@H](CC(=O)O)C(=O)N[C@@H](CCC(=O)O)C(=O)O [IUB75] (H-HSQGTFTSDYSKYLD[Aib]RRAQDFVQWLMDE-OH)
 |  |  | doubling in apparent peptide solubility | CSCC[C@H](NC(=O)[C@H](CC(C)C)NC(=O)[C@H](Cc1c[nH]c2ccccc12)NC(=O)[C@H](CCC(N)=O)NC(=O)[C@@H](NC(=O)[C@H](Cc1ccccc1)NC(=O)[C@H](CC(=O)O)NC(=O)[C@H](CCC(N)=O)NC(=O)[C@H](C)NC(=O)[C@H](CCCNC(=N)N)NC(=O)[C@H](CCCNC(=N)N)NC(=O)[C@H](CO)NC(=O)[C@H](CC(=O)O)NC(=O)[C@H](CC(C)C)NC(=O)[C@H](Cc1ccc(O)cc1)NC(=O)[C@H](CCCCN)NC(=O)[C@H](CO)NC(=O)[C@H](Cc1ccc(O)cc1)NC(=O)[C@H](CC(=O)O)NC(=O)[C@H](CO)NC(=O)[C@@H](NC(=O)[C@H](Cc1ccccc1)NC(=O)[C@@H](NC(=O)CNC(=O)[C@H](CCC(N)=O)NC(=O)[C@H](CO)NC(=O)[C@@H](N)Cc1c[nH]cn1)[C@@H](C)O)[C@@H](C)O)C(C)C)C(=O)N[C@@H](CC(=O)O)C(=O)N[C@@H](CCC(=O)O)C(=O)O [Asp28,Glu29]
